Paper PMC3372611 (Biochemical Pharmacology, 2012)
Changes are numbered by the printed parent chain. Several values for one entry are separate records, joined by “and”; a condition that tells them apart may be missing. Identical values can stand only once.

What was measured:
PMAT I89M mutant [1] = biological target: T1, PMAT I89M mutant (Homo sapiens, UniProt Q7RTT9, I89M); assay: Concentration-dependent [3H]MPP+ uptake; assay type: cell-based; conditions: MPP+ as substrate
T1 sequence (Q7RTT9 1-530 I89M): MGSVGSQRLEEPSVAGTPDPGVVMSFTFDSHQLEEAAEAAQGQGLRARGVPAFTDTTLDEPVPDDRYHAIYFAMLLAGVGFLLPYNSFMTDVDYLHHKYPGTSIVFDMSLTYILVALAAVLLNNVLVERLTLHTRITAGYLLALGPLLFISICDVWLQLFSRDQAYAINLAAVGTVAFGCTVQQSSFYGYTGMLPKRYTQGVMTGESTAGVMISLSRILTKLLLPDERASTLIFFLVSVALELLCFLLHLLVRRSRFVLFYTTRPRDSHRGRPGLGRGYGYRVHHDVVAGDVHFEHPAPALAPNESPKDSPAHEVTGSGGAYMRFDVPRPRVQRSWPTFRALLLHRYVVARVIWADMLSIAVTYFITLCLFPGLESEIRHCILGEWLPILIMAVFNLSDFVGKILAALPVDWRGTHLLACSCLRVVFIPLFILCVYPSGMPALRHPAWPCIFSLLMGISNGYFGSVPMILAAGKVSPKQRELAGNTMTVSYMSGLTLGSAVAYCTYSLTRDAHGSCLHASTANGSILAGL
Method in brief: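 MDCK cells stably expressing YFP-tagged WT or I89M human PMAT (G418-selected, FACS-sorted) were grown 2–3 days to ~90–100% confluence. Cells were preincubated 15 min in KRH buffer (pH 7.4) at 37°C, then given various [3H]MPP+ concentrations for 1 min at 37°C. Uptake was read by scintillation and normalized to protein. Vector-cell uptake was subtracted, and Km and Vmax came from Michaelis-Menten nonlinear least-squares fits. Wells in triplicate; n=3 passages.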

ENT1 = conditions: mammalian ENT1 proteins; cited from earlier work
PMAT I89M mutant [2] = biological target: T1, PMAT I89M mutant; assay: Inhibition of [3H]MPP+ uptake in I89M-transfected MDCK cells; assay type: cell-based
Method in brief: (§1)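 Stably transfected MDCK cells (YFP-tagged WT or I89M human PMAT) at confluence were exposed 1 min at 37°C in KRH buffer (pH 7.4) to [3H]MPP+ (1 μM) with or without test compound at various concentrations. Cells were washed in ice-cold KRH, counted by scintillation, and normalized to protein. IC50 came from fitting total uptake to a Hill-type equation with residual baseline. Wells in triplicate; three independent experiments on different passages; mean ± S.D.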

ENT2 = ENT2 transporters; cited from earlier work
WT PMAT = biological target: T2, WT PMAT (Homo sapiens, UniProt Q7RTT9); assay: Inhibition of [3H]MPP+ uptake in WT PMAT-transfected MDCK cells; assay type: cell-based
T2 sequence (Q7RTT9 1-530): T1 sequence (Q7RTT9 1-530 I89M) with M89I
Method in brief: as §1

C[n+]1ccc(-c2ccccc2)cc1 [MPP^+, 1-methyl-4-phenylpyridinium]
Decrease in maximal transport velocity (Vmax), I89M vs WT PMAT (PMAT I89M mutant [1]): 2.7 fold and ~ 2.7 fold | Decrease in transport efficiency (Vmax/Km), I89M vs WT PMAT (PMAT I89M mutant [1]): 3.7 fold

O=[N+]([O-])c1ccc(CSc2ncnc3c2ncn3[C@@H]2O[C@H](CO)[C@@H](O)[C@H]2O)cc1 [NBMPR, nitrobenzylmercaptopurine riboside]
Kd (ENT1): 0.001 to 0.01 µM | Change in inhibition, I89M vs WT PMAT (in words) (PMAT I89M mutant [2]; inhibition of MPP+ uptake): no significant changes | Concentration at which the transporter becomes sensitive (ENT2): > 10 µM

COc1cc(C(=O)OCCCN2CCCN(CCCOC(=O)c3cc(OC)c(OC)c(OC)c3)CC2)cc(OC)c1OC [Dilazep, dilazep]
IC50 (WT PMAT): 16.6 ± 2.1 µM | IC50 (PMAT I89M mutant [2]): 6.6 ± 0.5 µM | Increase in transporter sensitivity to inhibition, I89M vs WT PMAT (PMAT I89M mutant [2]; inhibition of MPP+ uptake): 2.5 fold and ~ 2.5 fold

OCCN(CCO)c1nc(N2CCCCC2)c2nc(N(CCO)CCO)nc(N3CCCCC3)c2n1 [Dipyridamole, dipyridamole]
IC50 (PMAT I89M mutant [2]): 4.6 ± 1.8 µM | Change in inhibition, I89M vs WT PMAT (in words) (PMAT I89M mutant [2]; inhibition of MPP+ uptake): no significant changes
